Experiments:
[1] = NADH oxidation by the compound was determined; type: functional
How it was run: (§1)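 Enzymatic NADH oxidation stimulated by compound: reaction with 100 μM test compound, 100 μM NADH, NADH dehydrogenase at the stated activity, in 0.05 M HEPES pH 7.4.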

[2] = biological target: NADH-ubiquinone oxidoreductase chain 4 (Homo sapiens) (UniProt P03905); experiment: (§2) Activity of NADH dehydrogenase was determined; type: functional; how it was run: as §1
[3] = biological target: NADH-ubiquinone oxidoreductase chain 4 (Homo sapiens) (UniProt P03905); experiment: (§3) Concentration of substrate at which the amount of total cytochrome c reduction is decreased by 10%; type: functional
How it was run: (§4)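 NADH dehydrogenase substrate assay: decrease in enzymatic cytochrome c reduction at low NADH. Mixture of […], 0–200 μM compound, 10 μM NADH, 0.125 units/mL NADH dehydrogenase, 50 μg/mL SOD, 0.50 M HEPES pH 7.4. IC10 = substrate concentration reducing total cytochrome c reduction by 10%.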

[4] = tested on: L1210; experiment: Concentration of compound required to inhibit the cellular protein biosynthesis by 50%; type: functional, cell-based; settings: Mus musculus
How it was run: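 Murine L1210 leukemia cells grown in RPMI 1640 with 5% fetal calf serum, penicillin/streptomycin, 37 °C, 5% CO2, passaged every 2–3 days. Log-phase cells seeded at final 0.05×10^6 cells/mL and exposed 48 h. Growth inhibition read as cellular protein content; EC50 = concentration giving 50% inhibition. At least four runs, mean ± SEM.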

[5] = Ratio of toxic deaths/survivors 7 days after the day 5 injection as a measure of drug toxicity at the dose of 100 (mg/kg); type: organism-based; settings: in vivo, 168 h
How it was run: (§5)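 P388 leukemia model in (BALB/c × DBA/2) F1 mice, 10^6 cells ip on day 0. Toxicity was scored as toxic deaths/survivors 7 days after the day-5 injection.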

[6] = tested on: P388; experiment: ratio of medium survival time of the treated to the control mice at the dose of 50 (mg/kg); type: functional, Mus musculus
[7] = tested on: P388; experiment: (§6) Ratio of medium survival time of the treated to the control mice at the dose of 100 (mg/kg); type: functional, Mus musculus
[8] = as §2; type: functional; how it was run: as §1
[9] = species on record: Equus caballus; experiment: as §3; type: functional; how it was run: as §4
[10] = Ratio of toxic deaths/survivors 7 days after the day 5 injection as a measure of drug toxicity at the dose of 50 (mg/kg); type: organism-based; settings: in vivo, 168 h; how it was run: as §5
[11] = tested on: P388; experiment: Ratio of medium survival time of the treated to the control mice at the dose of 50 (mg/kg); type: functional, Mus musculus
[12] = Ratio of toxic deaths/survivors 7 days after the day 5 injection as a measure of drug toxicity at the dose of 200 (mg/kg); type: organism-based; settings: in vivo, 168 h; how it was run: as §5
[13] = tested on: Mus musculus; experiment: as §6; type: functional
[14] = tested on: Mus musculus; experiment: Ratio of medium survival time of the treated to the control mice at the dose of 200 (mg/kg); type: functional
[15] = tested on: P388; experiment: ratio of medium survival time of the treated to the control mice at the dose of 25 (mg/kg); type: functional, Mus musculus
[16] = Ratio of toxic deaths/survivors 7 days after the day 5 injection as a measure of drug toxicity at the dose of 25 (mg/kg); type: organism-based; settings: in vivo, 168 h; how it was run: as §5
[17] = Ratio of toxic deaths/survivors 7 days after the day 5 injection as a measure of drug toxicity; settings: 168 h; how it was run: as §5
[18] = Ratio of toxic deaths/survivors 7 days after the day 5 injection as a measure of drug toxicity at the dose of 12.50 (mg/kg); type: functional; how it was run: as §5
[19] = tested on: P388; experiment: ratio of medium survival time of the treated to the control mice at the dose of 12.50 (mg/kg); type: functional, Mus musculus
[20] = tested on: P388; experiment: ratio of medium survival time of the treated to the control mice at the dose of 6.25 (mg/kg); type: functional, Mus musculus
[21] = Ratio of toxic deaths/survivors 7 days after the day 5 injection as a measure of drug toxicity at the dose of 3.12 (mg/kg); type: functional; how it was run: as §5
[22] = tested on: P388; experiment: ratio of medium survival time of the treated to the control mice at the dose of 3.12 (mg/kg); type: functional, Mus musculus
[23] = Ratio of toxic deaths/survivors 7 days after the day 5 injection as a measure of drug toxicity at the dose of 6.25 (mg/kg); type: functional; how it was run: as §5

NADH-ubiquinone oxidoreductase chain 4 (Homo sapiens), sequence (P03905 whole entry, looked up): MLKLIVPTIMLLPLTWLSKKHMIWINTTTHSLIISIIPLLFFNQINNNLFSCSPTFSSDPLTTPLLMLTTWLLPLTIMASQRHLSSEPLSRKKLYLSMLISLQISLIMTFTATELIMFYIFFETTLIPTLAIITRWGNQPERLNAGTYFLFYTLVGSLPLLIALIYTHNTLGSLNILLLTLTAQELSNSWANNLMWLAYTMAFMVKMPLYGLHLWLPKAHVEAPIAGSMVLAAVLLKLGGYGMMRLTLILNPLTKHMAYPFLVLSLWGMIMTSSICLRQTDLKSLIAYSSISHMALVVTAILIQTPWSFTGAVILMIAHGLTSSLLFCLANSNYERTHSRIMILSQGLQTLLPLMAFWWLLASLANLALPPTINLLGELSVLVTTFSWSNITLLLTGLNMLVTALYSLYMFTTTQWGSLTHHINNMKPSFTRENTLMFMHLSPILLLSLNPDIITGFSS

Structure (SMILES) | Oxidation [1] [µM/min] | Activity [2] [units ml-1] | Activity [1] [µM/min] | EC50 [4] [nM] | ToxD/Surv [5] | T/C [7] [%] | Activity [8] [U/mL] | IC10 [9] [nM] | ToxD/Surv [10] | T/C [11] [%] | other results
COc1cccc2c1C(=O)c1c(O)c3c(c(O)c1C2=O)C[C@@](O)(C(C)=O)C[C@@H]3O[C@H]1C[C@H](N)[C@H](O)[C@H](C)O1 | 33 | 0.15 | – | – | – | – | – | – | – | – | IC10 ([3]; Equus caballus): 2000 nM
CN(C)CCNc1ccc2ncnc3c2c1C(=O)c1ccccc1-3 | – | – | 6.5 | 203 | 6 | 209 | 0.75 | > 300000 | 6 | – | T/C [6]: 155%
CCN(CC)CCNc1ccc2ncnc3c2c1C(=O)c1ccccc1-3 | – | – | 7 | 460 | 7 | 180 | 0.75 | > 300000 | 5 | 140 | –
Nc1ccc2ncnc3c2c1C(=O)c1ccccc1-3 | – | – | – | 945 | 0 | – | – | – | – | – | ToxD/Surv [12]: 0; T/C [13]: 100%; T/C [14]: 100%
CNCCNc1ccc2ncnc3c2c1C(=O)c1ccccc1-3 | – | – | 7.6 | 268 | 6 | 164 | 0.75 | > 300000 | 6 | 146 | –
NCCNc1ccc2ncnc3c2c1C(=O)c1ccccc1-3 | – | – | 4.5 | 379 | – | – | 0.75 | > 300000 | 7 | 150 | T/C [15]: 140%; ToxD/Surv [16]: 7
NCCCNc1ccc2ncnc3c2c1C(=O)c1ccccc1-3 | – | – | 4.7 | 546 | 4 | 127 | 0.75 | > 300000 | 7 | 127 | –
O=C1c2ccccc2-c2ncnc3ccc(NCCNCCO)c1c23 | – | – | 7.4 | 296 | – | 255 | 0.75 | – | – | 173 | ToxD/Surv [17]: 7; IC10 ([3]; Equus caballus): > 300000 nM
O=C1c2ccccc2C(=O)c2c(NCCNCCO)ccc(NCCNCCO)c21 [AMETANTRONE] | 8.8 | 0.75 | – | 275 | – | – | – | – | – | – | ToxD/Surv [18]: 6; T/C [19]: 300%; T/C [20]: 210%; ToxD/Surv [21]: 6; T/C [22]: 190%; IC10 [3]: 114000 nM; ToxD/Surv [23]: 6
COc1cccc2c1C(=O)c1c(O)c3c(c(O)c1C2=O)C[C@@](O)(C(=O)CO)C[C@@H]3O[C@H]1C[C@H](N)[C@H](O)[C@H](C)O1 | 30.1 | 0.15 | – | – | – | – | – | – | – | – | –

Source: ChEMBL document CHEMBL1126673, “6-[(aminoalkyl)amino]-substituted 7H-benzo[e]perimidin-7-ones as novel antineoplastic agents. Synthesis and biological evaluation” (J Med Chem, 1993)
